Results taken from PMC12005346 (ACS chemical neuroscience, 2023).
Counter-ions that a name gives are not always drawn. *1 amine or outer side, *2 acyl side, *3 side chain or, on linkers, in order; H or OH if unused. Where a SMILES comes first, the peptide text is derived from it. Bridges are numbered along the chain shown (N, C = ends). Roman numbers before positions name the chains, in order. [ ]: non-standard residue; d: D form. Piperazine(1,4-diyl) = C1CN([*:2])CCN1[*:1]; Phe(4-F) = N[C@@H](Cc1ccc(F)cc1)C(=O)O; Dmt = Cc1cc(O)cc(C)c1C[C@H](N)C(=O)O; oXylylene = c1ccc(C[*:2])c(C[*:1])c1

What was measured:
[1] = system: dependence and withdrawal; test: Naloxone-precipitated withdrawal; type: in vivo, CD-1 mice; conditions: 3.2 mg/kg s.c. repeated dosing, naloxone 30 mg/kg i.p. on day 4
[2] = system: response to thermal nociceptive stimuli; test: Tail flick test after i.c.v. administration; type: in vivo, mouse; conditions: i.c.v. 0.6 nmol/10 μL, 90 to 120 min after administration
In short: (§1)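 Mice received test compound i.c.v. at 0.6 nmol/10 μL. Vehicle was DMSO/saline 1:5 v/v, 10 μL/mouse. Hot plate and tail flick responses to thermal stimuli were recorded as a time course starting 15 min after dosing and expressed as % MPE. Groups were N = 12 or 7. Analysis was two-way ANOVA with Tukey's test versus vehicle.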

[3] = system: response to thermal nociceptive stimuli; test: Hot plate test after i.c.v. administration; type: in vivo, mouse; conditions: i.c.v. 0.6 nmol/10 μL, 90 to 120 min after administration
In short: as §1

formalin-induced pain = test: Formalin test; type: in vivo, mouse; conditions: s.c. hind paw 100 nmol/20 μL, 15 min before formalin
In short: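 Test compound (100 nmol/20 μL) was injected s.c. into the left dorsal hind paw 15 min before formalin (1% in saline, 20 μL/paw) in the same paw. Vehicle was DMSO/saline 1:5 v/v, […] s.c. Total licking/biting time was scored in the early and late phases. Analysis was two-way ANOVA with Tukey's test.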

[4] = target: human KOR expressed in CHO cells (Homo sapiens, UniProt P41145); test: 35S-GTPγS coupling assay at KOR; type: biochemical
Sequence of human KOR expressed in CHO cells (P41145 whole entry): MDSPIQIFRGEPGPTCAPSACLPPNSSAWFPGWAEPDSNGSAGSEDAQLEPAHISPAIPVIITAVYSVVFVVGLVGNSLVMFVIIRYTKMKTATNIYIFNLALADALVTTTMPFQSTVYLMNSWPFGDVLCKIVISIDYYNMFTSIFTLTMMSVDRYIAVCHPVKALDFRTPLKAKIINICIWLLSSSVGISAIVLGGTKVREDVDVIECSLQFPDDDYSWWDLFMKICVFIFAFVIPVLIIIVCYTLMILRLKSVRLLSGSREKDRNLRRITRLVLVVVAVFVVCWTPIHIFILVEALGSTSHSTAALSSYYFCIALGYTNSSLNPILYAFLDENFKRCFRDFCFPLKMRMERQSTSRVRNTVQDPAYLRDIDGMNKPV
In short: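 Test compounds stimulated 35S-GTPγS coupling at human MOR, DOR or KOR expressed in CHO cells. Reference agonists were included to validate the assay: DAMGO for MOR, SNC80 for DOR and U50,488 for KOR. EC50 and EMAX were calculated separately for each independent experiment and reported as mean ± SEM of N ≥ 3 experiments.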

For `CN1CC[C@]23c4c5ccc(O)c4O[C@H]2[C@@H](O)C=C[C@H]3[C@H]1C5` [morphine], the “urine/feces output in naloxone-precipitated withdrawal” value [1] was “comparable urine/feces output”.

With biphalin the “antinociceptive effect (% MPE), tail flick” value [2] was “antinociceptive effects steadily decrease” and the “antinociceptive effect (% MPE), hot plate” value [3] was “antinociceptive effects steadily decrease”.

With `Cc1cc(O)cc(C)c1C[C@H](N)C(=O)N[C@@H]1CSCc2ccccc2CSC[C@@H](NC(=O)[C@@H](N)Cc2c(C)cc(O)cc2C)C(=O)NCC(=O)N[C@@H](Cc2ccc(F)cc2)C(=O)N2CCN(CC2)C(=O)[C@H](Cc2ccc(F)cc2)NC(=O)CNC1=O` [MJ4, 2 TFA c(Dmt-D-Cys-Gly-P-F-Phe)2-piperazine o-Xylene] (I: H-[Dmt][dC]G[Phe(4-F)] / II: H-[Dmt][dC]G[Phe(4-F)]; linker I:2-II:2 via oXylylene; linker I:C-II:C via Piperazine(1,4-diyl)) the “licking/biting behavior induced by formalin, early phase” value (formalin-induced pain) was “did not change the effects induced by formalin”, the “licking/biting behavior induced by formalin, late phase” value (formalin-induced pain) was “did not change the effects induced by formalin” and the “KOR agonist activity, in words” value [4] was “more potent agonist activity”.
